The source made the active and inactive calls. The rule behind the calls is not given here.
How the values were obtained:
Quadruplex DNA [1] = test: Binding affinity to human G-quadruplex telomeric DNA F21T (5'-duplex GGG TTAGGG TTAGGG TTAGGG-3') assessed as change in melting temperature at 1 uM incubated for 5 min by FRET assay; assay type: nucleic-acid assay
Outline: (§1)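 Fluorescently labelled oligonucleotide annealed (95 °C, 5 min) in 10 mM lithium cacodylate/90 mM LiCl, pH 7.2; 0.2 μM final, with or without ligand. Held 5 min at 25 °C, then heated 0.5 °C/min to 95 °C. Tm taken at normalized signal 0.5; ΔTm = Tm with ligand minus Tm without. Tested in duplicate.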

[2] = Selectivity index, ratio of IC50 for human MRC5 cells to IC50 for human HT-29 cells; assay type: toxicity; conditions: MRC5 cells versus HT-29 cells, read-out: Selectivity Index
Outline: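 Selectivity index: MRC-5 IC50 divided by HT-29 IC50.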

[3] = Cytotoxicity against human MRC5 cells assessed as reduction in cell viability incubated for 48 hrs by MTT assay; assay type: toxicity, cell-based
Outline: (§2)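 MTT assay: 5×10^3 cells per well in DMEM with 10% hiFBS (4.5 g/L glucose for HT-29, 1 g/L for MRC-5), exposed to increasing compound concentrations for 48 h at 37 °C. MTT added for 4 h, formazan dissolved in DMSO, absorbance read at 575 nm. IC50 from four-parameter logistic fit.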

HT-29 = test: Cytotoxicity against human HT-29 cells assessed as reduction in cell viability incubated for 48 hrs by MTT assay; assay type: functional, cell-based; conditions: HT-29, 48 h; outline: as §2
Leishmania major = test: Antileishmanial activity against Leishmania major (MHOM/IL/80/Friedlin) promastigotes assessed as reduction in parasite growth incubated for 72 hrs by MTT assay; assay type: functional, organism-based
Outline: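 L. major Friedlin promastigotes, 1×10^6/mL in modified RPMI-1640 with 10% hiFBS, exposed to increasing compound concentrations for 72 h at 28 °C; proliferation read by MTT; IC50 from four-parameter logistic fit versus untreated controls.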

Quadruplex DNA [4] = test: Binding affinity to human G-quadruplex telomeric DNA F21T (5'-duplex GGG TTAGGG TTAGGG TTAGGG-3') by mass spectrometric analysis; assay type: nucleic-acid assay
Outline: (§3)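 Native ESI-FTICR MS in negative ion mode under soft conditions, in 100 mM ammonium acetate; DNA at 5 μM with ligand at 10 μM.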

Trypanosoma brucei = test: Antitrypanosomal activity against Trypanosoma brucei incubated for 72 hrs by alamar blue dye based fluorimetry analysis; assay type: functional, organism-based
Outline: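 Bloodstream-form T. brucei S16 (Lister 427, MiTat 1.2), 1×10^3 per well in HMI-9 with 20% hiFBS, exposed to increasing compound concentrations for 72 h at 37 °C, 5% CO2. Resazurin then added for 4 h, cells lysed with SDS, fluorescence read at ex 550/em 590 nm. IC50 from four-parameter logistic fit; three independent runs, each in triplicate.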

[5] = Selectivity index, ratio of IC50 for cytotoxicity against human MRC5 cells to IC50 for antileishmanial activity against Leishmania major (MHOM/IL/80/Friedlin) promastigotes; assay type: toxicity, cell-based; conditions: read-out: Selectivity Index
Outline: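 Selectivity index: MRC-5 IC50 divided by L. major promastigote IC50.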

[6] = Selectivity index, ratio of IC50 for cytotoxicity against human MRC5 cells to IC50 for antitrypanosomal activity against Trypanosoma brucei; assay type: toxicity, cell-based; conditions: MRC5 cells versus Trypanosoma brucei, read-out: Selectivity Index
Outline: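 Selectivity index: MRC-5 IC50 divided by T. brucei IC50.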

Quadruplex DNA [7] = test: Binding affinity to parallel G-quadruplex DNA TGGGGT TGGGGT TGGGGT TGGGGT (unknown origin) by mass spectrometric analysis; assay type: nucleic-acid assay; outline: as §3
[8] = Drug localization in cytoplasm of Trypanosoma brucei at 5 uM incubated for 30 to 120 mins by DAPI staining based fluorescence microscopic analysis; assay type: ADME, subcellular; conditions: time 30-120 min
Outline: (§4)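 T. brucei at 1×10^7/mL exposed to 5 μM compound in FBS-free medium for 30 and 120 min at 37 °C; fixed in cold 4% paraformaldehyde, DAPI-stained and imaged by widefield microscopy. Compound excited with the 542–566 filter and emission collected at 578–610 nm.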

[9] = Drug localization in nucleus of human HT-29 cells at 25 uM incubated for 30 to 120 mins by DAPI staining based fluorescence microscopic analysis; assay type: ADME, subcellular; conditions: ht-29, 25 µM, time 30-120 min
Outline: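 HT-29 cells grown 24 h on coverslips in FBS-free medium, then exposed to 25 μM compound for 30 or 120 min at 37 °C. Mounted in DAPI medium and imaged by widefield fluorescence microscopy; compound emission collected at 578–610 nm, DAPI at 437–474 nm.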

[10] = Drug uptake in human MRC5 cells at 10 uM incubated for 2 hrs by fluorescence based multiplate reader method; assay type: ADME, cell-based; conditions: mrc5, 2 h
Outline: (§5)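 225,000 trypsinized cells incubated with 10 μM compound in 0.75 mL medium for 2 h at 37 °C; washed three times with PBS, lysed in 3% SDS and sonicated. NDI fluorescence read at ex 485/em 535 nm, quantified against a calibration curve in cell lysate and normalized to BCA protein. Reported as % of compound added.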

[11] = Drug localization in nucleus of Trypanosoma brucei at 5 uM incubated for 30 to 120 mins by DAPI staining based fluorescence microscopic analysis; assay type: ADME, subcellular; conditions: time 30-120 min; outline: as §4
[12] = Drug uptake in human HT-29 cells at 10 uM incubated for 2 hrs by fluorescence based multiplate reader method; assay type: ADME, cell-based; conditions: ht-29, 2 h; outline: as §5
[13] = Drug uptake in Trypanosoma brucei at 10 uM incubated for 2 hrs by fluorescence based multiplate reader method; assay type: ADME
Quadruplex DNA [14] = test: Binding affinity to human G-quadruplex telomeric DNA F21T (5'-duplex GGG TTAGGG TTAGGG TTAGGG-3') assessed as change in melting temperature at 5 uM incubated for 5 min by FRET assay; assay type: nucleic-acid assay; outline: as §1
Quadruplex DNA [15] = test: Binding affinity to human G-quadruplex telomeric DNA F21T (5'-duplex GGG TTAGGG TTAGGG TTAGGG-3') assessed as change in melting temperature at 2 uM incubated for 5 min by FRET assay; assay type: nucleic-acid assay; outline: as §1

| SMILES | ΔTm (Quadruplex DNA [1]) [°C] | selectivity ratio [2] | IC50 at 48 h [3] [nM] | IC50 (HT-29) [nM] | IC50 (Leishmania major) [nM] | Activity (Quadruplex DNA [4]) | IC50 (Trypanosoma brucei) [nM] | selectivity ratio [5] | selectivity ratio [6] | Activity (Quadruplex DNA [7]) | Drug uptake [8] | Drug uptake [9] | Drug uptake [10] [%] | Drug uptake [11] | Drug uptake [12] [%] | Drug uptake [13] [%] | ΔTm (Quadruplex DNA [14]) [°C] | ΔTm (Quadruplex DNA [15]) [°C] |
| --- | --- | --- | --- | --- | --- | --- | --- | --- | --- | --- | --- | --- | --- | --- | --- | --- | --- | --- |
| CN(C)CCCN1C(=O)c2ccc3c4c(c(NCc5cn(CCO[C@@H]6O[C@H](CO)[C@H](O)[C@H](O)[C@H]6O)nn5)cc(c24)C1=O)C(=O)N(CCCN(C)C)C3=O | 10 | 3.9 | 1940 | 500 | 13900 | Active | 50 | 0.14 | 38.8 | Active |  |  |  |  |  |  |  |  |
| CN(C)CCCN1C(=O)c2ccc3c4c(c(NCc5cn(CCS[C@@H]6O[C@H](CO)[C@@H](O[C@H]7O[C@H](CO)[C@@H](O)[C@H](O)[C@H]7O)[C@H](O)[C@H]6O)nn5)cc(c24)C1=O)C(=O)N(CCCN(C)C)C3=O | 10 | 9.8 | 2940 | 300 | 510 | Active | 60 | 5.7 | 49 | Active | Active | Active | 20.7 | Active | 23.1 | 4.3 |  |  |
| O=C1c2ccc3c4c(c(NCc5cn(CCS[C@@H]6O[C@H](CO)[C@H](O)[C@H](O)[C@H]6O)nn5)cc(c24)C(=O)N1CCN1CCOCC1)C(=O)N(CCN1CCOCC1)C3=O | 1 | 0.9 | 23500 | 26500 | 30000 |  | 850 | 0.8 | 27.6 |  |  |  |  |  |  | 6.8 | 5 |  |
| CN(C)CCCN1C(=O)c2ccc3c4c(c(NCc5cn(CCO[C@@H]6O[C@H](CO)[C@@H](O[C@H]7O[C@H](CO)[C@@H](O)[C@H](O)[C@H]7O)[C@H](O)[C@H]6O)nn5)cc(c24)C1=O)C(=O)N(CCCN(C)C)C3=O | 10 | 3.8 | 1800 | 480 | 800 |  | 60 | 2.3 | 30 |  | Active | Active | 25.5 | Active | 20.9 | 7 |  |  |
| O=C1c2ccc3c4c(c(NCc5cn(CCO[C@@H]6O[C@H](CO)[C@H](O)[C@H](O)[C@H]6O)nn5)cc(c24)C(=O)N1CCN1CCOCC1)C(=O)N(CCN1CCOCC1)C3=O | 1 | 2.9 | 10400 | 3600 | 27500 |  | 150 | 0.38 | 69.3 |  |  |  |  |  |  | 5.4 |  | 5 |
| CN(C)CCCN1C(=O)c2ccc3c4c(c(NCc5cn(CCS[C@@H]6O[C@H](CO)[C@H](O)[C@H](O)[C@H]6O)nn5)cc(c24)C1=O)C(=O)N(CCCN(C)C)C3=O | 10 | 4.4 | 1550 | 350 | 740 | Active | 40 | 2.1 | 38.7 | Active |  |  |  |  |  |  |  |  |

Source: ChEMBL document CHEMBL5154742, “Thiosugar naphthalene diimide conjugates: G-quadruplex ligands with antiparasitic and anticancer activity” (Eur J Med Chem, 2022)
